Screens: PubChem BioAssay, several laboratories
This is one part of a sample in which hits are shown more often than they occur.
CHOP UPR activ: activators of apoptotic CHOP UPR arm, primary screen, cell-based, CHO-CHOP luciferase reporter, luminescence, uHTS. UPR activation; percent of tunicamycin response over DMSO baseline. activation, % at 10 µM. 0.34% of 330,000 active;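 active = at 10 µM dose, activation of 40% or more, normalized to positive control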;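 note: 100% = tunicamycin at 10 µg/mL and 0% = DMSO alone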
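Evaluation: % reporter activation, DMSO baseline versus tunicamycin full activation; System: CHO-CHOP luciferase reporter cell line; Input: 500 cells/well; Incubation: 6 h compound treatment, 37 °C; Measured by: Steady-Glo luciferase luminescence; Dosing: one dose, 10 µM in 0.5% DMSO; Buffer or medium: F12 medium, 10% FBS; Benchmarks: positive tunicamycin 10 µg/mL, negative DMSO alone.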
p-CIP stab down: p/CIP-EGFP fusion destabilizers, primary screen, fluorescence, F442A cells | Q05BA5 | AID 1984, 2009 | decrease of EGFP signal, % at 10 µM | 16 h | 0.01% of 290,000 active;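 active = EGFP signal decrease of at least 30% at 10 µM or well 3 SD below plate mean, unless failing retest; inactive = the rest, including hits failing retest or dose response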
UPR XBP1 act: activators of adaptive XBP1 UPR arm, primary screen, cell-based, CHO-XBP1 luciferase reporter, luminescence, uHTS. IRE1-XBP1 UPR activation; percent of tunicamycin response, DMSO as zero. activation, % at 20 µM. 0.33% of 330,000 active. AID 463104, 2010;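 active = versus positive control, 20 µM dose yields 30% or more activation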;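 note: 100% = tunicamycin at 10 µg/mL and 0% = DMSO only wells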
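assay system = CHO-XBP1 luciferase reporter cells | amount = 1000 cells/well | buffer or medium = F12 plus 10% FBS | compound dosing = single point, 20 µM final compound, 1% DMSO | incubation = 16-18 h cell attachment at 37 °C, then 6 h compound exposure | detection = Steady-Glo luminescence read | controls = tunicamycin 10 µg/mL and vehicle-only wells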
CHOP inh: inhibitors of CHOP promoter induction, primary screen, cell-based, unfolded protein response, luciferase reporter; AID 2732, 2010; inhibition, % at 10 µM; 3.8% of 220,000 active; CHO-K1 CHOP-promoter luciferase, tunicamycin-induced, 15-18 h;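 active = compounds that reduced the stress-induced luciferase reporter signal by more than about 70% of percent inhibition, limit read from the data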;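 note: 0% = tunicamycin plus vehicle and 100% = wells without tunicamycin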
Dynein cargo inh: inhibitors of GR-EGFP nuclear translocation, primary screen, dynein cargo transport inhibitor project, imaging, high-content, 3617.4 mouse cells. 0.47% of 220,000 active. z-score, hits read low. test concentration mostly 20 µM; stimulated with dexamethasone, 1 µM; hits give low values;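 active = plate z-score of nuclear minus cytoplasmic receptor signal below a set negative limit, without overly bright fluorescence or cell loss, cut at about -3.5 in these data, passing the limit was not always enough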;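 note: z-score of nuclear minus cytoplasmic ring GR-EGFP intensity difference per well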
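Schedule: 48 h induction, then 1 h compound, then 30 min agonist, 37 °C. Buffer or medium: tetracycline-free induction medium containing charcoal-stripped FBS. Reagent: 1.0 µM final dexamethasone stimulus. Evaluation: nuclear versus cytoplasmic GR-EGFP signal, averaged per well. Signal: high-content fluorescence imaging after fixation.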
Beta2AR agonist: beta2AR agonists driving receptor internalization, primary screen, cell-based, FAP fluorogen, flow cytometry. Beta-2 adrenergic receptor (Homo sapiens), P07550. Am2.2-beta2AR cells. response, % (no concentration beside the values). 0.43% of 340,000 active;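 active = response above a set limit, near 3 SD of response in nonfluorescent compounds, cut at about 42% in these data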
Target sequence (P07550 whole entry, looked up): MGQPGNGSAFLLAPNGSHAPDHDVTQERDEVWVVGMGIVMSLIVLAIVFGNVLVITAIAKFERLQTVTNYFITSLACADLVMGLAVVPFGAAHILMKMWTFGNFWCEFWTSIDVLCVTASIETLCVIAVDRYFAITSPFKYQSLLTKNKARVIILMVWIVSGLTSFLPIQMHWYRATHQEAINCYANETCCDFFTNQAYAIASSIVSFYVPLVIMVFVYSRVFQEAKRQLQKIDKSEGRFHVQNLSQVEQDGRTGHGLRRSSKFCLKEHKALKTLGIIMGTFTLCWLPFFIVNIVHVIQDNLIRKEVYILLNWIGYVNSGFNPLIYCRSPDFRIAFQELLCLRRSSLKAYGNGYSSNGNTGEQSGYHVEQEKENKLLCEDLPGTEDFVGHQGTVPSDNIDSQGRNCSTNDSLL
Active calls of the source: *; / = not tested or not shown; ! = repeats disagree.

SMILES	CHOP UPR activ	p-CIP stab down	UPR XBP1 act	CHOP inh	Dynein cargo inh	Beta2AR agonist
O=C(c1ccc(O)cc1)c1ccc(Cl)cc1	1	3	3	83*	0.14	-3
CCOC(=O)c1ccccc1NC(=O)Cn1c(=O)n(Cc2ccccc2)c(=O)c2c(C)c(C)sc21	3	5	1	37	-0.26	-5
CCc1noc(C)c1C(=O)Nc1nc(-c2cccs2)cs1	3	/	0	/	/	-3
CCC(=O)Nc1cccc(C(=O)/C=C/c2ccccc2)c1	11	-4	5	-81	-1	54*
COC(=O)c1cnc(SCc2ccc(Cl)cc2)n1C	3	-10	-2	75*	-0.16	3
Oc1c(C=Nc2cccc3cccnc23)sc2ccccc12	59*	8	39*	-48	-0.45	/
Cc1ccc(NC(=O)COC(=O)COc2ccc3ccc(=O)oc3c2)cc1[N+](=O)[O-]	-1	/	0	/	/	-3
CN(CC(=O)Nc1ccc(F)c(F)c1F)C1CCCCC1	-2	-7	0	75*	2.7	3
CCCn1c(N2CCC(Cc3ccccc3)CC2)nc2c1c(=O)[nH]c(=O)n2C	0	-11	5	50	-0.85	-4
CC(C)(C)N(Cc1ccccc1)C(=O)CN1C(=O)NC2(CCCCCC2)C1=O	0	/	1	/	/	-4
Cc1ccc(Nc2ncnc3ccccc23)cc1	3	-2	-4	3	-0.14	4
COc1ccc(S(=O)(=O)N(C)CC(=O)N2CCCCCC2)cc1OC	2	-10	-1	1	2.1	0
O=C(NC1CCCCCCC1)c1cc(COc2ccc3ncccc3c2)on1	/	1	/	81*	0.21	3
Cc1ccc(S(=O)(=O)N2CCCC2C(=O)NCCc2ccccc2)cc1 (stereo unspecified)	-1	0	-3	0	1.2	-3
COc1cc(Cl)nn(-c2ccccc2)c1=O	0	-2	-1	-9	3.2	-8
O=C(c1ccc(Cl)cc1)N1CCC(O)(CSc2ccc(Cl)cc2)CC1	-3	0	0	72*	/	0
O=C(/C=C/Nc1ccc(Nc2ccccc2)cc1)c1cccs1	/	-37	/	3	-0.19	50*
Cc1cc(=O)cc(C)n1-c1ccccc1N	-3	-3	-1	/	/	45*
CCOc1ccc(-c2c[n+]3c(n2-c2ccccc2)CCCCC3)cc1	2	42	0	-7	0.34	-10
Cn1c(SCC(=O)NC2CC2)nnc1-c1cccs1	-2	-15	-2	/	/	-4
FC(F)Sc1ccc(NC(=S)NC2CCCCC2)cc1	2	-2	3	95*	0.27	1
CC1(C)CC(=NNC(=O)c2n[nH]c3c2CCC3)CC(C)(C)N1	-1	-18	-3	2	-0.8	-4
Cn1c(SCc2ccc(Cl)cc2)nc(C(F)(F)F)cc1=O	-1	-14	0	73*	0.19	-3
Cn1c(NCc2ccccc2)nc2c1c(=O)n(Cc1ccc(Br)cc1)c(=O)n2C	1	-6	-6	72*	-0.86	-12
O=C(CSc1ccccn1)Nc1ccc(NC(=O)CSc2ccccn2)cc1	-1	-3	-1	59	-0.87	-7
SMILES	CHOP UPR activ	p-CIP stab down	UPR XBP1 act	CHOP inh	Dynein cargo inh	Beta2AR agonist
COc1ccc(O)c(C(=O)CC(=O)c2ccccc2C)c1	4	-8	4	104*	1.5	2
O=C(COC(=O)c1ccc(F)c([N+](=O)[O-])c1)NC(=O)NCc1ccccc1	4	/	13	/	/	36
CCOC(=O)C1=C(c2ccccc2)OC(N)=C(C#N)C1c1ccc(Br)s1 (stereo unspecified)	2	0	-2	82*	-1.2	-3
CC(C)Nc1ncnc2c1cnn2-c1ccc(Cl)cc1	0	-4	-4	75*	0.66	6
Cc1nc([N+](=O)[O-])cn1CC(=O)c1ccc(Br)cc1	-1	/	-1	/	/	28
C/C(=N\NC(=O)c1cccc(N/N=C(\C)c2ccc([N+](=O)[O-])cc2)c1)c1ccc([N+](=O)[O-])cc1	0	6	-1	-3	-0.24	6
O=[N+]([O-])c1ccc(Sc2cccc3cccnc23)c2cccnc12	-1	0	7	34	0.33	4
COc1ccc(Cn2c(=S)[nH]c3cc(OC)c(OC)cc3c2=O)cc1	7	-11	20	83*	0.23	2
O=C(C1CCN(S(=O)(=O)c2cccc3nsnc23)CC1)N1CC=C(c2ccccc2)CC1	-2	15	-2	47	-0.18	22
O=C(Cn1cnc2c(cnn2-c2ccc(Cl)cc2)c1=O)N1CCN(c2ccccc2)CC1	1	8	0	91*	1.7	1
CC(c1ccc(F)cc1)n1cc(C(=O)NCCN(C)C)nn1 (stereo unspecified)	0	-10	3	18	0.22	-10
Cc1cccc(C)c1NC(=O)CN1CCNCC1	-2	-3	0	87*	-0.28	1
Cc1ccccc1N(CC(=O)N/N=C/c1ccc(N(C)C)cc1)C(=O)c1ccccc1	3	-2	0	20	-1.3	-1
COc1cc(/C=N/NC(=O)Nc2cccc3nsnc23)cc(OC)c1OC	/	0	/	84*	2.2	4
COc1ccc(OC)c(NC(=O)c2cc(-c3ccc(C)cc3O)n[nH]2)c1	2	-1	4	87*	0.33	1
Cc1cccc(NC(=O)CCS(=O)(=O)c2ccc3c(c2)NC(=O)CS3)n1	0	5	-2	/	/	-6
CCOC(=O)c1sc(NC(=O)CSc2nnnn2-c2ccccc2)nc1C	-2	-6	5	85*	-0.59	-1
NC1=NC(=O)/C(=C/C=C/c2cccs2)S1	3	/	3	/	/	-4
